Test results taken from ChEMBL document CHEMBL3871278, “Isolation of Coralmycins A and B, Potent Anti-Gram Negative Compounds from the Myxobacteria Corallococcus coralloides M23” (J Nat Prod, 2016).
In brackets after ≈: the same amount, converted by molar mass. Where a name gives a salt, the structure may show the parent alone.

Experiments:
Staphylococcus aureus [1] = experiment: Antibacterial activity against Staphylococcus aureus RN4220 after 24 hrs by broth microdilution method; assay type: functional; details: RN4220, 24 h
How it was run: (§1)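 Broth microdilution with triplicate serial 2-fold dilutions; inoculum 10^5 cells/mL at 0.2 mL/well. Strains were grown to mid-log phase and diluted 1000-fold. Media: Mueller-Hinton broth for most strains, nutrient broth for A. baumannii, Todd-Hewitt for S. pneumoniae. DMSO was at most 0.05% final. After 24 h at 37 °C, MIC = lowest concentration completely inhibiting growth, read by A650.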

Staphylococcus aureus [2] = experiment: Antibacterial activity against methicillin-resistant Staphylococcus aureus CCARM 3167 after 24 hrs by broth microdilution method; assay type: functional; details: CCARM 3167, 24 h
How it was run: (§2)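 Strains grown to mid-log phase in Mueller-Hinton broth, diluted 1000-fold; 10^5 cells/mL in Mueller-Hinton broth exposed to serial 2-fold dilutions of compound from DMSO stocks (final DMSO ≤0.05%; 0.05% DMSO vehicle control; ciprofloxacin comparator). Incubated 24 h at 37 °C; growth read by absorbance at 650 nm. MIC = lowest concentration completely inhibiting growth, in triplicate.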

Staphylococcus aureus [3] = experiment: Antibacterial activity against methicillin-resistant Staphylococcus aureus CCARM 3506 after 24 hrs by broth microdilution method; assay type: functional; details: CCARM 3506, 24 h; how it was run: as §2
Staphylococcus aureus [4] = experiment: Antibacterial activity against quinolone-resistant Staphylococcus aureus CCARM 3505 after 24 hrs by broth microdilution method; assay type: functional; details: CCARM 3505, 24 h; how it was run: as §2
Staphylococcus aureus [5] = experiment: Antibacterial activity against quinolone-resistant Staphylococcus aureus CCARM 3519 after 24 hrs by broth microdilution method; assay type: functional; details: CCARM 3519, 24 h; how it was run: as §2
Streptococcus pneumoniae = experiment: Antibacterial activity against Streptococcus pneumoniae KCTC 5412 after 24 hrs by broth microdilution method; assay type: functional; details: KCTC 5412, 24 h; how it was run: as §1
Enterococcus faecalis = experiment: Antibacterial activity against Enterococcus faecalis KCTC 5191 after 24 hrs by broth microdilution method; assay type: functional; details: KCTC 5191, 24 h; how it was run: as §1
Escherichia coli [6] = experiment: Antibacterial activity against Escherichia coli CCARM 1356 after 24 hrs by broth microdilution method; assay type: functional; details: CCARM 1356, 24 h; how it was run: as §1
Escherichia coli [7] = experiment: Antibacterial activity against Escherichia coli KCTC 1682 after 24 hrs by broth microdilution method; assay type: functional; details: KCTC 1682, 24 h; how it was run: as §1
Pseudomonas aeruginosa = experiment: Antibacterial activity against Pseudomonas aeruginosa KCTC 2004 after 24 hrs by broth microdilution method; assay type: functional; details: KCTC 2004, 24 h; how it was run: as §1
Acinetobacter baumannii = experiment: Antibacterial activity against Acinetobacter baumannii KCTC 2508 after 24 hrs by broth microdilution method; assay type: functional; details: KCTC 2508, 24 h; how it was run: as §1
Klebsiella pneumoniae = experiment: Antibacterial activity against Klebsiella pneumoniae KCTC 22057 after 24 hrs by broth microdilution method; assay type: functional; details: KCTC 22057, 24 h; how it was run: as §1
[8] = Cytotoxicity against human HepG2 cells assessed as cell growth inhibition at 50 ug/ml after 48 hrs by SRB assay; assay type: toxicity, cell-based; details: hepg2, 48 h
How it was run: (§3)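 Single-concentration test at 50 μg/mL for 48 h. HepG2, MRC-9 or MCF10A cells (under passage 20) were grown in RPMI 1640 with 10% newborn calf serum and seeded at 1 × 10^4 cells/well one day before treatment. Growth inhibition was read by sulforhodamine B assay.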

[9] = Cytotoxicity against human MRC9 cells assessed as cell growth inhibition at 50 ug/ml after 48 hrs by SRB assay; assay type: toxicity, cell-based; details: mrc9, 48 h; how it was run: as §3
[10] = Cytotoxicity against human MCF10A cells assessed as cell growth inhibition at 50 ug/ml after 48 hrs by SRB assay; assay type: toxicity, cell-based; details: mcf-10a; how it was run: as §3
[11] = Cytotoxicity against human HepG2 cells assessed as cell growth inhibition after 48 hrs by SRB assay; assay type: toxicity, cell-based
How it was run: (§4)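 HepG2, MRC-9 or MCF10A cells (under passage 20) were grown in RPMI 1640 with 10% newborn calf serum and seeded at 1 × 10^4 cells/well one day before treatment. Compounds were applied at various concentrations for 48 h. Viability was measured by sulforhodamine B staining, and GI50 was calculated from the dose-response.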

[12] = Cytotoxicity against human MRC9 cells assessed as cell growth inhibition after 48 hrs by SRB assay; assay type: toxicity, cell-based; how it was run: as §4
[13] = Cytotoxicity against human MCF10A cells assessed as cell growth inhibition after 48 hrs by SRB assay; assay type: toxicity, cell-based, MCF-10A; how it was run: as §4

SMILES | MIC (Staphylococcus aureus [1]) | MIC (Staphylococcus aureus [2]) | MIC (Staphylococcus aureus [3]) | MIC (Staphylococcus aureus [4]) | MIC (Staphylococcus aureus [5]) | MIC (Streptococcus pneumoniae) | MIC (Enterococcus faecalis) | MIC (Escherichia coli [6]) | MIC (Escherichia coli [7]) | MIC (Pseudomonas aeruginosa) | MIC (Acinetobacter baumannii) | MIC (Klebsiella pneumoniae) | Activity [8] | Activity [9] | Activity [10] | GI50 at 48 h [11] | GI50 at 48 h [12] | GI50 at 48 h [13]
CO[C@@H](C(N)=O)[C@H](NC(=O)c1ccc(NC(=O)c2ccc([N+](=O)[O-])cc2)cc1)C(=O)Nc1ccc(C(=O)Nc2ccc(C(=O)Nc3ccc(C(=O)O)c(O)c3OC(C)C)c(O)c2OC(C)C)cc1 | 0.015 µg/mL (≈ 0.016 µM) | 0.015 µg/mL (≈ 0.016 µM) | 0.015 µg/mL (≈ 0.016 µM) | 0.125 µg/mL (≈ 0.134 µM) | 0.25 µg/mL (≈ 0.267 µM) | 0.25 µg/mL (≈ 0.267 µM) | 0.03 µg/mL (≈ 0.0321 µM) | 0.125 µg/mL (≈ 0.134 µM) | 0.125 µg/mL (≈ 0.134 µM) | 4 µg/mL (≈ 4.27 µM) | 0.125 µg/mL (≈ 0.134 µM) | 2 µg/mL (≈ 2.14 µM) |  |  |  |  |  | 
CO[C@@H](C(N)=O)[C@H](NC(=O)c1ccc(NC(=O)c2ccc([N+](=O)[O-])cc2)cc1)C(=O)Nc1ccc(C(=O)Nc2ccc(C(=O)Nc3ccc(C(=O)O)cc3OC(C)C)c(O)c2OC(C)C)cc1 | 0.063 µg/mL (≈ 0.0685 µM) | 0.125 µg/mL (≈ 0.136 µM) | 0.125 µg/mL (≈ 0.136 µM) | 1 µg/mL (≈ 1.09 µM) | 2 µg/mL (≈ 2.17 µM) | 2 µg/mL (≈ 2.17 µM) | 0.125 µg/mL (≈ 0.136 µM) | 1 µg/mL (≈ 1.09 µM) | 0.5 µg/mL (≈ 0.544 µM) | 8 µg/mL (≈ 8.7 µM) | 0.25 µg/mL (≈ 0.272 µM) | 8 µg/mL (≈ 8.7 µM) | Non-Toxic | Non-Toxic | Non-Toxic |  |  | 
CO[C@H](C(=O)O)[C@H](NC(=O)c1ccc(NC(=O)c2ccc([N+](=O)[O-])cc2)cc1)C(=O)Nc1ccc(C(=O)Nc2ccc(C(=O)Nc3ccc(C(=O)O)cc3OC(C)C)c(O)c2OC(C)C)cc1 | 2 µg/mL (≈ 2.17 µM) | 1 µg/mL (≈ 1.09 µM) | 1 µg/mL (≈ 1.09 µM) |  |  | > 16 µg/mL | 4 µg/mL (≈ 4.34 µM) | 16 µg/mL (≈ 17.4 µM) | 4 µg/mL (≈ 4.34 µM) | > 16 µg/mL | 4 µg/mL (≈ 4.34 µM) | > 16 µg/mL |  |  |  |  |  | 
O=C(O)c1cn(C2CC2)c2cc(N3CCNCC3)c(F)cc2c1=O [CIPROFLOXACIN] |  | 2 µg/mL (≈ 6.04 µM) |  | 128 µg/mL (≈ 386 µM) | 128 µg/mL (≈ 386 µM) |  | 0.5 µg/mL (≈ 1.51 µM) | 64 µg/mL (≈ 193 µM) |  | 0.06 µg/mL (≈ 0.181 µM) | 0.125 µg/mL (≈ 0.377 µM) | 0.006 µg/mL (≈ 0.0181 µM) |  |  |  |  |  | 
COc1cccc2c1C(=O)c1c(O)c3c(c(O)c1C2=O)C[C@@](O)(C(=O)CO)C[C@@H]3O[C@H]1C[C@H](N)[C@H](O)[C@H](C)O1 [DOXORUBICIN HYDROCHLORIDE] |  |  |  |  |  |  |  |  |  |  |  |  |  |  |  | 0.04 to 0.08 µg/mL | 0.04 to 0.08 µg/mL | 0.04 to 0.08 µg/mL
